Experimental data: ChEMBL document CHEMBL1156226, “Synthesis and structure-activity relationship studies of peptidomimetic PKB/Akt inhibitors: the significance of backbone interactions” (Bioorg Med Chem, 2010)
Square brackets hold non-standard residues; d marks the D form. Peptide text beside a SMILES is read from it. Gly(N-4-hydroxybenzyl) = O=C(O)CNCc1ccc(O)cc1; Gly(N-(CH2)3-guanidino) = N=C(N)NCCCNCC(=O)O; hLeu = CC(C)CC[C@H](N)C(=O)O; Nva = CCC[C@H](N)C(=O)O; Dap = NC[C@H](N)C(=O)O

Assays:
[1] = target: T1, RAC-alpha serine/threonine-protein kinase (Homo sapiens, UniProt P31749); assay: Inhibition of PKB by radioactive kinase assay
Method in brief: (§1)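 PKB/Akt enzyme HisAPHPKBEEEFlag, partly purified in one step on Ni-NTA agarose. The radioactive kinase reaction contains 50 mM Hepes pH 7.4, 0.1 mM EGTA, 0.1% 2-mercaptoethanol, 10 mM magnesium acetate, 3 uM RPRTSSF peptide substrate, 10 uM [γ32P]ATP and 0.005 units enzyme. Inhibition is given as percent reduction of activity against a no-inhibitor control. IC50 values, with 95% confidence ranges, come from curve fitting.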

[2] = target: T1, RAC-alpha serine/threonine-protein kinase; assay: Inhibition of PKB at 20 uM by radioactive kinase assay relative to control; method in brief: as §1
[3] = target: T1, RAC-alpha serine/threonine-protein kinase; assay: Inhibition of PKB at 5 uM by radioactive kinase assay relative to control; method in brief: as §1
[4] = target: T1, RAC-alpha serine/threonine-protein kinase; assay: Inhibition of PKB at 100 uM by radioactive kinase assay relative to control; method in brief: as §1

T1 sequence (P31749 whole entry): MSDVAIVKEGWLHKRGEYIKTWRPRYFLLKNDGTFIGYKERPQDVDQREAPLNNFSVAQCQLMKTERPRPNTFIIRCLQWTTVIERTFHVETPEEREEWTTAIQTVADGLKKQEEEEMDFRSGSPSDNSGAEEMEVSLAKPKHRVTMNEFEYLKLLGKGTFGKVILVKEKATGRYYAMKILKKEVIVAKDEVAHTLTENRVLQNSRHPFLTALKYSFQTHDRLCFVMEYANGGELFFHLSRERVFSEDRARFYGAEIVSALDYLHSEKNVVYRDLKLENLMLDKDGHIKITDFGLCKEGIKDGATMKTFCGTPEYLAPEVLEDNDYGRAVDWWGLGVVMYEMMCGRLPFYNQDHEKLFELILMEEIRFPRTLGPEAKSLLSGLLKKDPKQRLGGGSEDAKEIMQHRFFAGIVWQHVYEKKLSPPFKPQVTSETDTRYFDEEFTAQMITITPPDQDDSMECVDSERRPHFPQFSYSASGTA

| Compound | IC50 [1] | inhibition [2] | inhibition [3] | inhibition [4] |
| --- | --- | --- | --- | --- |
| CCC[C@H](NC(=O)[C@H](CCCN=C(N)N)NC(=O)[C@@H]1CCCN1C(=O)[C@H](CCCN=C(N)N)NC(=O)[C@@H](N)CCCN=C(N)N)C(=O)N[C@@H](Cc1ccc(O)cc1)C(=O)N[C@@H](CN)C(=O)N[C@@H](CCC(C)C)C(N)=O | 840 nM | – | – | – |
| CCC[C@H](NC(=O)[C@H](CCCN=C(N)N)NC(=O)[C@@H]1CCCN1C(=O)[C@@H](N)CCCN=C(N)N)C(=O)N[C@@H](Cc1ccc(O)cc1)C(=O)N[C@H](CS)C(=O)N[C@@H](CCC(C)C)C(N)=O | 400 nM | – | – | – |
| CCC[C@H](NC(=O)[C@H](CCCNC(=N)N)NC(=O)[C@@H]1CCCN1C(=O)[C@@H](N)CCCNC(=N)N)C(=O)N(CC(=O)N[C@@H](CN)C(=O)N[C@@H](CCC(C)C)C(N)=O)Cc1ccc(O)cc1 (H-RPR[Nva][Gly(N-4-hydroxybenzyl)][Dap][hLeu]-NH2) | – | – | 23% | 85% |
| CCC[C@H](NC(=O)[C@H](CCCNC(=N)N)NC(=O)[C@@H]1CCCN1C(=O)CNCCCNC(=N)N)C(=O)N[C@@H](Cc1ccc(O)cc1)C(=O)N[C@@H](CN)C(=O)N[C@@H](CCC(C)C)C(N)=O (H-[Gly(N-(CH2)3-guanidino)]PR[Nva]Y[Dap][hLeu]-NH2) | – | – | 32% | 95% |
| CCC[C@H](NC(=O)[C@H](CCCNC(=N)N)NC(=O)[C@@H]1CCCN1C(=O)[C@@H](N)CCCNC(=N)N)C(=O)N[C@@H](Cc1ccc(O)cc1)C(=O)N[C@@H](CN)C(=O)N(C)[C@@H](CCC(C)C)C(N)=O (HELM PEPTIDE1{R.P.R.[Nva].Y.[NC[C@H](N[*:1])C(=O)[*:2]].[CC(C)CC[C@@H](C(=O)[*:2])N(C)[*:1]].[am]}$$$$V2.0) | – | – | 5% | 86% |
| CCC[C@H](NC(=O)[C@H](CCCNC(=N)N)NC(=O)[C@@H]1CCCN1C(=O)[C@@H](N)CCCNC(=N)N)C(=O)N(C)[C@@H](Cc1ccc(O)cc1)C(=O)N[C@@H](CN)C(=O)N[C@@H](CCC(C)C)C(N)=O (HELM PEPTIDE1{R.P.R.[Nva].[meY].[NC[C@H](N[*:1])C(=O)[*:2]].[CC(C)CC[C@H](N[*:1])C(=O)[*:2]].[am]}$$$$V2.0) | – | – | 13% | 88% |
| CCC[C@H](NC(=O)[C@H](CCCNC(=N)N)N(C)C(=O)[C@@H]1CCCN1C(=O)[C@@H](N)CCCNC(=N)N)C(=O)N[C@@H](Cc1ccc(O)cc1)C(=O)N[C@@H](CN)C(=O)N[C@@H](CCC(C)C)C(N)=O (HELM PEPTIDE1{R.P.[meR].[Nva].Y.[NC[C@H](N[*:1])C(=O)[*:2]].[CC(C)CC[C@H](N[*:1])C(=O)[*:2]].[am]}$$$$V2.0) | – | – | 39% | 92% |
| CCC[C@H](NC(=O)[C@H](CCCNC(=N)N)NC(=O)[C@@H]1CCCN1C(=O)[C@H](CCCNC(=N)N)NC(C)=O)C(=O)N[C@@H](Cc1ccc(O)cc1)C(=O)N(C)[C@@H](CN)C(=O)N[C@@H](CCC(C)C)C(N)=O (HELM PEPTIDE1{[ac].R.P.R.[Nva].Y.[CN([C@@H](CN)C(=O)[*:2])[*:1]].[CC(C)CC[C@H](N[*:1])C(=O)[*:2]].[am]}$$$$V2.0) | – | – | – | 33% |
| CCC[C@H](NC(=O)[C@H](CCCNC(=N)N)NC(=O)[C@@H]1CCCN1C(=O)[C@H](CCCNC(=N)N)NC(C)=O)C(=O)N[C@@H](Cc1ccc(O)cc1)C(=O)N[C@@H](CN)C(=O)N(C)[C@@H](CCC(C)C)C(=O)O (HELM PEPTIDE1{[ac].R.P.R.[Nva].Y.[NC[C@H](N[*:1])C(=O)[*:2]].[CC(C)CC[C@@H](C(=O)O)N(C)[*:1]]}$$$$V2.0) | – | – | – | 1% |
| CCC[C@H](NC(=O)[C@H](CCCNC(=N)N)NC(=O)[C@@H]1CCCN1C(=O)[C@H](CCCNC(=N)N)NC(C)=O)C(=O)N[C@@H](Cc1ccc(O)cc1)C(=O)N[C@@H](CN)C(=O)N(C)[C@@H](CCC(C)C)C(N)=O (HELM PEPTIDE1{[ac].R.P.R.[Nva].Y.[NC[C@H](N[*:1])C(=O)[*:2]].[CC(C)CC[C@@H](C(=O)[*:2])N(C)[*:1]].[am]}$$$$V2.0) | – | – | – | 29% |
| CCC[C@H](NC(=O)[C@H](CCCNC(=N)N)NC(=O)[C@@H]1CCCN1C(=O)[C@H](CCCNC(=N)N)NC(C)=O)C(=O)N[C@@H](Cc1ccc(O)cc1)C(=O)N[C@@H](CN)C(=O)N[C@@H](CCC(C)C)C(N)=O (HELM PEPTIDE1{[ac].R.P.R.[Nva].Y.[NC[C@H](N[*:1])C(=O)[*:2]].[CC(C)CC[C@H](N[*:1])C(=O)[*:2]].[am]}$$$$V2.0) | – | – | 45% | 92% |
| CCC[C@H](NC(=O)[C@H](CCCNC(=N)N)NC(=O)[C@@H]1CCCN1C(=O)[C@H](CCCNC(=N)N)NC(C)=O)C(=O)N[C@@H](Cc1ccc(O)cc1)C(=O)N[C@@H](CN)C(=O)N(CC(=O)O)CC(C)CC (some centres not stated) (HELM PEPTIDE1{[ac].R.P.R.[Nva].Y.[NC[C@H](N[*:1])C(=O)[*:2]].[CCC(C)CN(CC(=O)O)[*:1]]}$$$$V2.0) | – | – | – | 4% |
| CCC[C@H](NC(=O)[C@H](CCCNC(=N)N)NC(=O)[C@@H]1CCCN1C(=O)[C@H](CCCNC(=N)N)NC(C)=O)C(=O)N[C@@H](Cc1ccc(O)cc1)C(=O)N[C@@H](CN)C(=O)N(CC(N)=O)CC(C)CC (some centres not stated) (HELM PEPTIDE1{[ac].R.P.R.[Nva].Y.[NC[C@H](N[*:1])C(=O)[*:2]].[CCC(C)CN(CC(=O)[*:2])[*:1]].[am]}$$$$V2.0) | – | – | – | 1% |
| CCC[C@H](NC(=O)[C@H](CCCNC(=N)N)NC(=O)[C@@H]1CCCN1C(=O)[C@H](CCCNC(=N)N)NC(C)=O)C(=O)N(C)[C@@H](Cc1ccc(O)cc1)C(=O)N[C@@H](CN)C(=O)N[C@@H](CCC(C)C)C(N)=O (HELM PEPTIDE1{[ac].R.P.R.[Nva].[meY].[NC[C@H](N[*:1])C(=O)[*:2]].[CC(C)CC[C@H](N[*:1])C(=O)[*:2]].[am]}$$$$V2.0) | – | – | – | 40% |
| CCC[C@H](NC(=O)[C@H](CCCN=C(N)N)NC(=O)[C@@H]1CCCN1C(=O)[C@H](CCCN=C(N)N)NC(=O)[C@H](CCCN=C(N)N)NC(C)=O)C(=O)N[C@@H](Cc1ccc(O)cc1)C(=O)N[C@@H](CN)C(=O)N[C@@H](CCC(C)C)C(N)=O (HELM PEPTIDE1{[ac].R.R.P.R.[Nva].Y.[NC[C@H](N[*:1])C(=O)[*:2]].[CC(C)CC[C@H](N[*:1])C(=O)[*:2]].[am]}$$$$V2.0) | 1170 nM | – | – | – |

Other lines, results leading:

| IC50 [1] | inhibition [2] | inhibition [3] | inhibition [4] | Compound |
| --- | --- | --- | --- | --- |
| – | 92% | 73% | – | CCC[C@H](NC(=O)[C@H](CCCNC(=N)N)NC(=O)[C@@H]1CCCN1C(=O)[C@H](CCCNC(=N)N)NC(=O)[C@@H](N)CCCCN)C(=O)N[C@@H](Cc1ccc(O)cc1)C(=O)N[C@@H](CN)C(=O)N[C@@H](CCC(C)C)C(N)=O |
| – | 96% | 88% | – | CCC[C@H](NC(=O)[C@H](CCCNC(=N)N)NC(=O)[C@@H]1CCCN1C(=O)[C@H](CCCNC(=N)N)NC(=O)[C@@H](N)CCCNC(=N)N)C(=O)N[C@@H](Cc1ccc(O)cc1)C(=O)N[C@@H](CN)C(=O)N[C@@H](CCC(C)C)C(N)=O |
| – | 48% | – | – | CCC[C@H](NC(=O)[C@H](CCCNC(=N)N)NC(=O)[C@@H]1CCCN1C(=O)[C@H](CCCNC(=N)N)NC(=O)[C@H](N)CCCCN)C(=O)N[C@@H](Cc1ccc(O)cc1)C(=O)N[C@@H](CN)C(=O)N[C@@H](CCC(C)C)C(=O)O |
| – | 3% | – | – | CCC[C@H](NC(=O)[C@H](CCCNC(=N)N)NC(=O)[C@@H]1CCCN1C(=O)[C@H](CCCNC(=N)N)NC(=O)[C@H](N)CCCCN)C(=O)N[C@@H](Cc1ccc(O)cc1)C(=O)N[C@@H](CN)C(=O)N[C@@H](CCC(C)C)C(N)=O |
| – | 69% | – | – | CCC[C@H](NC(=O)[C@H](CCCNC(=N)N)NC(=O)[C@@H]1CCCN1C(=O)[C@H](CCCNC(=N)N)NC(=O)[C@H](N)CCCNC(=N)N)C(=O)N[C@@H](Cc1ccc(O)cc1)C(=O)N[C@@H](CN)C(=O)N[C@@H](CCC(C)C)C(=O)O |
| – | 40% | – | – | CCC[C@H](NC(=O)[C@H](CCCNC(=N)N)NC(=O)[C@@H]1CCCN1C(=O)[C@H](CCCNC(=N)N)NC(=O)[C@H](N)CCCNC(=N)N)C(=O)N[C@@H](Cc1ccc(O)cc1)C(=O)N[C@@H](CN)C(=O)N[C@@H](CCC(C)C)C(N)=O |
| – | – | 51% | 95% | CCC[C@H](NC(=O)[C@H](CCCNC(=N)N)NC(=O)[C@@H]1CCCN1C(=O)[C@@H](N)CCCNC(=N)N)C(=O)N[C@@H](Cc1ccc(O)cc1)C(=O)N[C@@H](CN)C(=O)N[C@@H](CCC(C)C)C(=O)O (HELM PEPTIDE1{R.P.R.[Nva].Y.[NC[C@H](N[*:1])C(=O)[*:2]].[CC(C)CC[C@H](N[*:1])C(=O)O]}$$$$V2.0) |
| – | 46% | – | – | CCC[C@H](NC(=O)[C@H](CCCNC(=N)N)NC(=O)[C@@H]1CCCN1C(=O)[C@H](CCCNC(=N)N)NC(=O)[C@H](CCCCN)NC(C)=O)C(=O)N[C@@H](Cc1ccc(O)cc1)C(=O)N[C@@H](CN)C(=O)N[C@@H](CCC(C)C)C(=O)O (HELM PEPTIDE1{[ac].K.R.P.R.[Nva].Y.[NC[C@H](N[*:1])C(=O)[*:2]].[CC(C)CC[C@H](N[*:1])C(=O)O]}$$$$V2.0) |
| – | 85% | 61% | – | CCC[C@H](NC(=O)[C@H](CCCNC(=N)N)NC(=O)[C@@H]1CCCN1C(=O)[C@H](CCCNC(=N)N)NC(=O)[C@H](CCCCN)NC(C)=O)C(=O)N[C@@H](Cc1ccc(O)cc1)C(=O)N[C@@H](CN)C(=O)N[C@@H](CCC(C)C)C(N)=O (HELM PEPTIDE1{[ac].K.R.P.R.[Nva].Y.[NC[C@H](N[*:1])C(=O)[*:2]].[CC(C)CC[C@H](N[*:1])C(=O)[*:2]].[am]}$$$$V2.0) |
| – | – | – | 66% | CCC[C@H](NC(=O)[C@H](CCCNC(=N)N)NC(=O)[C@@H]1CCCN1C(=O)[C@H](CCCNC(=N)N)NC(C)=O)C(=O)N[C@@H](Cc1ccc(O)cc1)C(=O)N[C@@H](CN)C(=O)N[C@@H](CCC(C)C)C(=O)O (HELM PEPTIDE1{[ac].R.P.R.[Nva].Y.[NC[C@H](N[*:1])C(=O)[*:2]].[CC(C)CC[C@H](N[*:1])C(=O)O]}$$$$V2.0) |
| – | 94% | 83% | – | CCC[C@H](NC(=O)[C@H](CCCNC(=N)N)NC(=O)[C@@H]1CCCN1C(=O)[C@H](CCCNC(=N)N)NC(=O)[C@H](CCCNC(=N)N)NC(C)=O)C(=O)N[C@@H](Cc1ccc(O)cc1)C(=O)N[C@@H](CN)C(=O)N[C@@H](CCC(C)C)C(N)=O (HELM PEPTIDE1{[ac].R.R.P.R.[Nva].Y.[NC[C@H](N[*:1])C(=O)[*:2]].[CC(C)CC[C@H](N[*:1])C(=O)[*:2]].[am]}$$$$V2.0) |
